Broadly, the inhibition is the percentage by which the read-out fell short of the control. A low value points to a response near the control.

Drawing on ChEMBL document CHEMBL1629474, “Massive screening yields novel and selective Trypanosoma cruzi triosephosphate isomerase dimer-interface-irreversible inhibitors with anti-trypanosomal activity” (Eur J Med Chem, 2010), this text covers Ratio, inhibition and Activity for 48 compounds.

The structures appear in SMILES notation. Calls of active or inactive are those of the source. No rule for the calls is given here.

The nature of experiment [1]: Selectivity for Trypanosoma cruzi triosephosphate isomerase over human triosephosphate isomerase.
Experiment [2] has as its target Triosephosphate isomerase, glycosomal (Trypanosoma cruzi) (UniProt P52270). Nature of the experiment: Inhibition of Trypanosoma cruzi triosephosphate isomerase at 100 uM after 2 hrs. The method in brief:
(§1)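 Recombinant E. coli-expressed enzyme, dialyzed into 100 mM triethanolamine/10 mM EDTA pH 7.4, was incubated with compound (DMSO stock) in 100 mM triethanolamine, 10 mM EDTA, pH 7.4, 10% DMSO at 36 °C for 2 h. An aliquot was then assayed for activity (glyceraldehyde 3-phosphate to dihydroxyacetone phosphate, α-glycerol phosphate dehydrogenase-coupled) with 5 ng enzyme. Irreversible inhibition was scored as loss of activity; means of two experiments.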

For experiment [3] the target is unchanged. Put plainly: Inhibition of Trypanosoma cruzi triosephosphate isomerase at 400 uM after 2 hrs. The method in brief: as §1
The next experiment relates to Trypanosoma cruzi. Nature of the experiment: Antiparasitic activity against Trypanosoma cruzi T2 epimastigotes assessed as growth inhibition at 25 uM after 5 days. In kind it is functional. The method in brief:
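Late-log epimastigotes were grown axenically at 28 °C in BHI-tryptose with 5% fetal calf serum and seeded at 2×10^6/mL in medium containing compound (DMSO stock; final DMSO ≤1%, 1% DMSO control). Growth was read as A590 at day 0 and day 5. Inhibition = {1 − [(Ap − A0p)/(Ac − A0c)]} × 100. Means of two experiments.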

Triosephosphate isomerase, glycosomal (Trypanosoma cruzi), sequence (P52270 whole entry): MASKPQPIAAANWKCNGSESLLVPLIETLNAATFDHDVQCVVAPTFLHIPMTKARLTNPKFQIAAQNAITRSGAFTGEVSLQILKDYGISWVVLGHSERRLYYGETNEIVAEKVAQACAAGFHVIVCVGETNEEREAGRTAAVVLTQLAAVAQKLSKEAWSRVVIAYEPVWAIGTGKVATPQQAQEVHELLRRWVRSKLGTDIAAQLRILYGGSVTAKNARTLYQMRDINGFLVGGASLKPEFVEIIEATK

Take `C/C(=C\c1ccc(Br)cc1)[N+](=O)[O-]`: the Ratio in experiment [1] was above 4. The inhibition was 0% in experiment [2] and 95% in experiment [3]. Moreover, the outcome in the experiment on Trypanosoma cruzi was Active.
Consider `Nc1ccc(-c2ccccc2)cc1[N+](=O)[O-]`, for which, in experiment [1], the Ratio is above 4. In addition, the results for the inhibition in experiment [2] and in experiment [3] were 47% and 93%, respectively.
For `CCOC(=O)c1nc(-c2cc(C(C)(C)C)c(O)c(C(C)(C)C)c2)ns1`, the Ratio in experiment [1] was above 4. The inhibition was 65% in experiment [2] and 87% in experiment [3]. Further, in the experiment on Trypanosoma cruzi, the result was Active.
On the same counts, the results for `NC(=S)N/N=C/c1ccc([N+](=O)[O-])o1` are above 4, 57%, 85% and “Active”.
Taken in the same sequence, the figures for `O=C(N/N=C/C=C/c1ccc([N+](=O)[O-])o1)Nc1ccc2ccccc2c1` were above 4, 47%, 100% and “Active”.
On the same counts, the results for `[O-][n+]1onc2ccc(/C=C/c3cccs3)cc21` are above 4, 27%, 73% and “Active”.
`[O-][n+]1onc2ccc(/C=C/c3ccc4c(c3)OCO4)cc21`: in experiment [1], the Ratio is above 4. The results for the inhibition in experiment [2] and in experiment [3] were 21% and 70%, respectively. In the experiment with Trypanosoma cruzi, the outcome was Active.
As to `O=C1C(=Cc2ccc([N+](=O)[O-])s2)C(=O)N(CCc2ccccc2)S(=O)(=O)N1CCc1ccccc1`, in experiment [1], the Ratio is above 4. The inhibition is 68% in experiment [2] and 82% in experiment [3]. Moreover, in the experiment with Trypanosoma cruzi, the outcome was Active.
Taken in the same sequence, the figures for `O=[N+]([O-])c1ccc(/C=N/NC(=S)Nc2ccccc2)s1` were above 4, 25%, 100% and “Active”.
Turning to `O=C1C(=Cc2ccc([N+](=O)[O-])cc2)C(=O)N(CCc2ccccc2)S(=O)(=O)N1CCc1ccccc1`, the Ratio in experiment [1] is above 4. Besides, the results for the inhibition in experiment [2] and in experiment [3] were 58% and 85%, respectively. The result in the experiment with Trypanosoma cruzi was Active.
With `[O-][n+]1onc2ccc(/C=C/Sc3ccc(F)cc3)cc21`, the Ratio in experiment [1] was above 4. The inhibition in experiment [2] came to 47%; in experiment [3] it was 88%. Also, the outcome in the experiment with Trypanosoma cruzi was Active.
On the same counts, the results for `COc1ccc(CCNC(=O)N/N=C/c2ccc([N+](=O)[O-])o2)cc1OC` are above 4, 76%, 100% and “Active”.
For `O=[N+]([O-])c1ccc(C=Cc2ccc3no[n+]([O-])c3c2)s1`, the Ratio in experiment [1] is above 4. For the same compound, the results for the inhibition in experiment [2] and in experiment [3] were 82% and 71%, respectively. Further, the result in the experiment on Trypanosoma cruzi was Active.
On the same counts, the results for `O=C1C(=Cc2ccc([N+](=O)[O-])cc2)C(=O)N(Cc2ccccc2)S(=O)(=O)N1Cc1ccccc1` are above 4, 28%, 74% and “Active”.
On the same counts, the results for `Cc1c(CNc2ccc3ccccc3c2)no[n+]1[O-]` are above 4, 0%, 92% and “Active”.
Taken in the same sequence, the figures for `[O-][n+]1onc2ccc(/C=C/c3ccc4nonc4c3)cc21` were above 4, 13%, 80% and “Active”.
On to `[O-][n+]1onc2ccc(/C=N/N=C/c3cc(Br)ccc3O)cc21`, for which, in experiment [1], the Ratio was above 4. Further, the inhibition in experiment [2] came to 0%; in experiment [3] it was 100%. Moreover, the result in the experiment with Trypanosoma cruzi was Active.
Take `O=C(/C=C/c1ccccc1)c1ccccc1`: in experiment [1], the Ratio is above 4. Further, the inhibition in experiment [3] stood at 33%. For the same compound, in the experiment with Trypanosoma cruzi, the result was Active.
Taken in the same sequence, the figures for `[O-][n+]1onc(-c2ccccc2)c1CN1CCN(c2ccccc2)CC1` were above 4, 27% and “Active”.
On the same counts, the results for `CCCCNC(=O)N/N=C/C=C/c1ccc([N+](=O)[O-])o1` are above 4, 1% and “Active”.
On the same counts, the results for `Cc1nnc[n+]([O-])c1/C=C/c1ccc(N(C)C)cc1` are above 4, 8% and “Active”.
Regarding `Cc1nnsc1CO`, in experiment [1], the Ratio was above 4. The compound further yielded an inhibition in experiment [3] of 29%. Also, the outcome in the experiment on Trypanosoma cruzi was Active.
Taken in the same sequence, the figures for `[O-][N+]1=c2cc(Cl)c(Cl)cc2=[N+]([O-])C12CCCC2` were above 4, 56% and “Active”.
For the compound `[O-][n+]1onc2ccc(CBr)cc21`, the Ratio in experiment [1] was above 4. This compound showed an inhibition in experiment [3] of 10%. For the same compound, in the experiment on Trypanosoma cruzi, the result was Active.
Taken in the same sequence, the figures for `CCCN(CCCCCn1nc(OCc2ccccc2)c2cc([N+](=O)[O-])ccc21)CCC(C)C1CC=C(C)CC1` (stereo not given) were above 4, 11% and “Active”.
Turning to `[O-][n+]1onc2ccc(/C=N/NC(=S)Nc3ccccc3)cc21`, in experiment [1], the Ratio is above 4. In addition, the inhibition in experiment [3] turned out to be 60%. In the experiment with Trypanosoma cruzi, the result was Active.
Taken in the same sequence, the figures for `Cc1no[n+]([O-])c1/C=N/NC(N)=O` were above 4, 2% and “Active”.
Taken in the same sequence, the figures for `O=C(/C=C/c1ccccc1)c1ccccc1O` were above 4, 15% and “Active”.
Taken in the same sequence, the figures for `Cc1ccc2no[n+]([O-])c2c1` were above 4, 8% and “Active”.
For the compound `Nc1ccc2c(c1)[n+]([O-])c1cc(Br)ccc1[n+]2[O-]`, the Ratio in experiment [1] was above 4. The inhibition in experiment [3] turned out to be 59%. Moreover, the outcome in the experiment on Trypanosoma cruzi was Active.
On the same counts, the results for `C=C(C)CNC(=O)Oc1ccccc1` are above 4, 48% and “Active”.
Take `Oc1ccc(N/C(S)=N/c2ccccc2)cc1`: in experiment [1], the Ratio is above 4. The inhibition in experiment [3] worked out at 24%. In addition, in the experiment on Trypanosoma cruzi, the outcome was Active.
Taken in the same sequence, the figures for `O=C1C(=Cc2ccc([N+](=O)[O-])cc2)C(=O)N(C2CCCCC2)S(=O)(=O)N1C1CCCCC1` were above 4, 51% and “Active”.
On the same counts, the results for `O=S(=O)(/C=C/c1ccc2no[n+]([O-])c2c1)c1ccc(F)cc1` are above 4, 15% and “Active”.
On the same counts, the results for `O=C(N/N=C/c1ccc([N+](=O)[O-])o1)Oc1ccccc1` are above 4, 27% and “Active”.
As to `COc1ccc(/C=C/c2c(C)nnc[n+]2[O-])cc1`, the Ratio in experiment [1] was above 4. This compound also had an inhibition in experiment [3] of 11%. In addition, the result in the experiment with Trypanosoma cruzi was Active.
On the same counts, the results for `O=[N+]([O-])c1ccc(/N=C/c2ccccc2[N+](=O)[O-])cc1` are above 4, 34% and “Active”.
In the case of `O=[N+]([O-])c1ccc2c(c1)c(OCc1ccccc1)nn2CCOCCN1CCSCC1`, the Ratio in experiment [1] was above 4. The compound also returned an inhibition in experiment [3] of 12%. Besides, the result in the experiment on Trypanosoma cruzi was Active.
On the same counts, the results for `CC(=N\c1ccc(C)cc1)/C(C)=N/c1ccc(C)cc1` are above 4, 23% and “Active”.
On the same counts, the results for `CC(=O)CN1C(=O)c2ccccc2C1=O` are above 4, 30% and “Active”.
Taken in the same sequence, the figures for `C=CCNC(=S)N/N=C/c1ccco1` were above 4, 12% and “Active”.
For the compound `[O-][n+]1onc2ccc(/C=N/N=C/c3ccccc3O)cc21`, the Ratio in experiment [1] is above 4. In experiment [3], this compound showed an inhibition of 24%. Moreover, the outcome with Trypanosoma cruzi was Active.
On to `CCOC(=O)c1[nH]c(=O)n(CCc2ccccc2)c1C`, for which the Ratio in experiment [1] was above 4. The inhibition in experiment [3] was determined as 0%. For the same compound, in the experiment with Trypanosoma cruzi, the result was Active.
Taken in the same sequence, the figures for `CCCN(CCOCCn1nc(OCc2ccccc2)c2cc([N+](=O)[O-])ccc21)CCC(C)C1CC=C(C)CC1` (stereo not given) were above 4, 0% and “Active”.
Taken in the same sequence, the figures for `O=[N+]([O-])c1ccc2c(c1)c(OCc1ccccc1)nn2CCOCCN1CCN(C/C=C/c2ccccc2)CC1` were above 4, 18% and “Active”.
On the same counts, the results for `N#Cc1c2ccccc2[n+]([O-])n1-c1ccc2ccccc2c1` are above 4, 19% and “Active”.
On to `CCCCCCOC(=O)N/N=C/C=C/c1ccc([N+](=O)[O-])o1`, for which the Ratio in experiment [1] is above 4. Also, in experiment [3], the inhibition came out at 39%. In addition, the result in the experiment with Trypanosoma cruzi was Active.
Turning to `CCCCNC(=O)N/N=C/c1c(C)no[n+]1[O-]`, the Ratio in experiment [1] was above 4. Also, the inhibition in experiment [3] is 2%. Moreover, the result in the experiment on Trypanosoma cruzi was Active.
